Laboratory results reported in ChEMBL document CHEMBL1140444, “Synthesis and structure-activity relationships of novel anti-hepatitis C agents: N3,5'-cyclo-4-(beta-D-ribofuranosyl)-vic-triazolo[4,5-b]pyridin-5-one derivatives” (2005).

Key:
[1] = system: Huh-7; assay: Cytotoxic concentration against HCV RNA replication in a subgenomic replicon Huh7 cell line; type: functional; conditions: Homo sapiens
[2] = system: Hepatitis C virus; assay: Effective concentration against HCV RNA replication in a subgenomic replicon Huh7 cell line; type: functional, Hepacivirus hominis; conditions: Huh-7
Method in brief: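 HCV replicon Clone A cells in log-phase growth exposed to various compound concentrations for 3 days. HCV RNA extracted and quantified by real-time PCR. EC90 is the concentration reducing HCV RNA by 90%.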

Row | EC90 [2] [µM] | SMILES | CC50 [1] [µM]
1 | > 100 | CCNc1cc(=O)n2c3c1nnn3C[C@H]1O[C@@H]2[C@H](O)C1O (single isomer, unassigned) | > 100
2 | 15.4 | Cc1cc(=O)n2c3c1nnn3C[C@H]1O[C@@H]2[C@H](O)C1O (single isomer, unassigned) | 22.6
3 | 86.1 | COCCNc1cc(=O)n2c3c1nnn3C[C@H]1O[C@@H]2[C@H](O)C1O (single isomer, unassigned) | 97.3
4 | > 100 | CN(C)c1cc(=O)n2c3c1nnn3C[C@H]1O[C@@H]2[C@H](O)C1O (single isomer, unassigned) | > 100
5 | 7.4 | CNc1cc(=O)n2c3c1nnn3C[C@H]1O[C@@H]2[C@H](O)C1O (single isomer, unassigned) | 4.6
6 | 2.1 | O=c1c(Cl)cc2nnn3c2n1[C@@H]1O[C@H](C3)C(O)[C@H]1O (single isomer, unassigned) | 0.06
7 | 79.8 | O=c1ccc2nnn3c2n1[C@@H]1O[C@H](C3)C(O)[C@H]1O (single isomer, unassigned) | 30.6
8 | 10 | OC1[C@@H](O)[C@H]2O[C@@H]1Cn1nnc3ccc(=S)n2c31 (single isomer, unassigned) | 11.9
9 | > 100 | CCCNc1cc(=O)n2c3c1nnn3C[C@H]1O[C@@H]2[C@H](O)C1O (single isomer, unassigned) | > 100
10 | > 100 | CCCCNc1cc(=O)n2c3c1nnn3C[C@H]1O[C@@H]2[C@H](O)C1O (single isomer, unassigned) | > 100
11 | > 100 | O=c1cc(NCCO)c2nnn3c2n1[C@@H]1O[C@H](C3)C(O)[C@H]1O (single isomer, unassigned) | > 100
12 | 1.9 | O=c1c(Br)cc2nnn3c2n1[C@@H]1O[C@H](C3)C(O)[C@H]1O (single isomer, unassigned) | 1.5
13 | 29.7 | Nc1cc(=O)n2c3c1nnn3C[C@H]1O[C@@H]2[C@H](O)C1O (single isomer, unassigned) | 74.2
14 | > 100 | O=c1cc(NC2CC2)c2nnn3c2n1[C@@H]1O[C@H](C3)C(O)[C@H]1O (single isomer, unassigned) | > 100
15 | > 100 | O=c1cc(NCCCO)c2nnn3c2n1[C@@H]1O[C@H](C3)C(O)[C@H]1O (single isomer, unassigned) | > 100
